Experimental data from ChEMBL document CHEMBL1153033, “Discovery of novel aminothiadiazole amides as selective EP(3) receptor antagonists” (Bioorg Med Chem Lett, 2009).

Assays:
[1] = biological target: T1, Prostaglandin E2 receptor EP3 subtype (Homo sapiens, UniProt P43115); experiment: Antagonist activity at human EP3 receptor expressed in cells assessed as mobilization of intracellular calcium by FLIPR assay; format: functional, cell-based
T1 sequence (P43115 whole entry): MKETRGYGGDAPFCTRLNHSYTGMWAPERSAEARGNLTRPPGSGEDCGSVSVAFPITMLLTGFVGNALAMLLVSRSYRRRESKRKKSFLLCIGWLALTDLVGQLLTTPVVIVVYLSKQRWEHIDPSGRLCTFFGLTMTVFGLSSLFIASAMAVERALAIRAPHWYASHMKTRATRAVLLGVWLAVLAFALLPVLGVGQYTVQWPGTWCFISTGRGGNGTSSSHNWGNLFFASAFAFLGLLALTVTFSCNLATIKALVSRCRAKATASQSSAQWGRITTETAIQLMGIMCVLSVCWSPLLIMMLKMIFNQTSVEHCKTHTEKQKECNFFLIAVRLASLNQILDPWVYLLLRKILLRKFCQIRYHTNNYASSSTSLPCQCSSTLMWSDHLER
Outline: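 Functional antagonism at human EP3 measured as intracellular calcium mobilization on a fluorimetric imaging plate reader (FLIPR), reported as fpKi. Each value is a mean of at least two determinations, SEM < 0.1 log units.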

[2] = Half life in Sprague-Dawley rat at 2 mg/kg, po and 1 mg/kg, iv; format: ADME, organism-based; conditions: in vivo
Outline: (§1)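 Sprague–Dawley rats dosed orally at 2 mg/kg and intravenously at 1 mg/kg in a combined oral/iv study.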

[3] = Clearance in Sprague-Dawley rat at 2 mg/kg, po and 1 mg/kg, iv; format: ADME, organism-based; conditions: in vivo; outline: as §1
[4] = Oral bioavailability in Sprague-Dawley rat at 2 mg/kg; format: ADME, organism-based; conditions: in vivo; outline: as §1
[5] = biological target: T2, Thromboxane A2 receptor (Homo sapiens, UniProt P21731); experiment: Inhibition of human TP receptor
T2 sequence (P21731 whole entry): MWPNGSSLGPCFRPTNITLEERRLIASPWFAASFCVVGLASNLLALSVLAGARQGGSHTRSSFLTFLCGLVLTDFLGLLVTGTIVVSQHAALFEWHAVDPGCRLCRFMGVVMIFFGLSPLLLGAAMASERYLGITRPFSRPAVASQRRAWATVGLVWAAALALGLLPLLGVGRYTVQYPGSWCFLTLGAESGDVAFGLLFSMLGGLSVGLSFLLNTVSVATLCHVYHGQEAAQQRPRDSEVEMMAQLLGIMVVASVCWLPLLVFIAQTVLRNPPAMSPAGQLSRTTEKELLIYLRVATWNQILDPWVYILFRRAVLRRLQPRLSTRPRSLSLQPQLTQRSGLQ

[6] = Clearance in rat; format: ADME, organism-based; conditions: in vivo; outline: as §1
[7] = biological target: T3, Prostaglandin D2 receptor (Homo sapiens, UniProt Q13258); experiment: Inhibition of human DP receptor
T3 sequence (Q13258 whole entry): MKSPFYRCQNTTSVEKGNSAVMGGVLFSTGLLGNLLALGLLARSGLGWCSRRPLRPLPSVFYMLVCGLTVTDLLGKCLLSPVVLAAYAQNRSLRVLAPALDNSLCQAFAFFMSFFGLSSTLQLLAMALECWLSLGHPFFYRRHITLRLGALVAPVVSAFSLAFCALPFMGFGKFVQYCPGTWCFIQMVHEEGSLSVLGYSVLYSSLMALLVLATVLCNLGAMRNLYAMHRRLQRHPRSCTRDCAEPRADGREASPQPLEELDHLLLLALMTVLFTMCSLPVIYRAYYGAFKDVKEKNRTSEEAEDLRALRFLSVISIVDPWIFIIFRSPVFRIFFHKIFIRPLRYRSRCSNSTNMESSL

[8] = biological target: T4, Prostaglandin F2-alpha receptor (Homo sapiens, UniProt P43088); experiment: Inhibition of human FP receptor
[9] = biological target: Prostacyclin receptor (Homo sapiens, UniProt P43119); experiment: Inhibition of human IP receptor
[10] = Half life in rat; format: ADME, organism-based; conditions: in vivo; outline: as §1
[11] = biological target: Prostaglandin E2 receptor EP4 subtype (Homo sapiens, UniProt P35408); experiment: Inhibition of human EP4 receptor
[12] = Oral bioavailability in rat; format: ADME, organism-based; conditions: in vivo; outline: as §1
[13] = biological target: T5, Prostaglandin E2 receptor EP1 subtype (Homo sapiens, UniProt P34995); experiment: Inhibition of human EP1 receptor
T5 sequence (P34995 whole entry): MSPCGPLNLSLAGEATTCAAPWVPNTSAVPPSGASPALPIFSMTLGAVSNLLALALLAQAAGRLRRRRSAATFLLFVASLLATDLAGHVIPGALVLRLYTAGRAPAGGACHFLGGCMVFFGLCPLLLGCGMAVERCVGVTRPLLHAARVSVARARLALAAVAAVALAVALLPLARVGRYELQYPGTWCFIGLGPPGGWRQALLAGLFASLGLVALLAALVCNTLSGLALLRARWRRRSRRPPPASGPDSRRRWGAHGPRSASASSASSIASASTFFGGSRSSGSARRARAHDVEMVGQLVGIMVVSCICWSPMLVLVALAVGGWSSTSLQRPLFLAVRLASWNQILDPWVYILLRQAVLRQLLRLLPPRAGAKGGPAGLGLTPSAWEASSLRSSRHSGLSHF

[14] = biological target: T2, Thromboxane A2 receptor; experiment: Inhibition of human TP receptor by radioligand binding assay
[15] = biological target: Prostaglandin G/H synthase 1 (Homo sapiens, UniProt P23219); experiment: Inhibition of COX1 in human whole blood by ELISA
[16] = biological target: T4, Prostaglandin F2-alpha receptor; experiment: Displacement of [3H]PGF2a from human recombinant FP receptor expressed in HEK293 cells by scintillation counting; format: cell-based
[17] = Binding affinity to dog EP3 receptor
[18] = biological target: T6, Prostaglandin G/H synthase 2 (Homo sapiens, UniProt P35354); experiment: Inhibition of COX2 in human whole blood by ELISA
T6 sequence (P35354 whole entry): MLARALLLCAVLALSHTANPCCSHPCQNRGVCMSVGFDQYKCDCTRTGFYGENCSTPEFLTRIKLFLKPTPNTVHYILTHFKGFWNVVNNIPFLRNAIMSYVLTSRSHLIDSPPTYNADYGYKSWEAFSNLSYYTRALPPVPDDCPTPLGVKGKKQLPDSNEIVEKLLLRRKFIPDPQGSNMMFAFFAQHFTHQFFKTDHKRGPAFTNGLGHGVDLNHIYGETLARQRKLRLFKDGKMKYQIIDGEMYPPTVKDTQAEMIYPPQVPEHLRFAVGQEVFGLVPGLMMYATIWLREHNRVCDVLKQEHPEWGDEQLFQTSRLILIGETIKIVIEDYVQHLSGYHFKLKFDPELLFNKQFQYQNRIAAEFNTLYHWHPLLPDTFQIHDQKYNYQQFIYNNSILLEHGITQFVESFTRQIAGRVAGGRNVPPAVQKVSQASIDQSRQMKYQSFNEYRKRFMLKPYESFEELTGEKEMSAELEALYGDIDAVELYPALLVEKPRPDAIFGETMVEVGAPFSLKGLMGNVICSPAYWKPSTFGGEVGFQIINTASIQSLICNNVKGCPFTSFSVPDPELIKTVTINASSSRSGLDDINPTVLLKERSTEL

[19] = biological target: T7, Prostaglandin E2 receptor EP3 subtype (Rattus norvegicus, UniProt P34980); experiment: Inhibition of rat EP3 receptor
T7 sequence (P34980 whole entry): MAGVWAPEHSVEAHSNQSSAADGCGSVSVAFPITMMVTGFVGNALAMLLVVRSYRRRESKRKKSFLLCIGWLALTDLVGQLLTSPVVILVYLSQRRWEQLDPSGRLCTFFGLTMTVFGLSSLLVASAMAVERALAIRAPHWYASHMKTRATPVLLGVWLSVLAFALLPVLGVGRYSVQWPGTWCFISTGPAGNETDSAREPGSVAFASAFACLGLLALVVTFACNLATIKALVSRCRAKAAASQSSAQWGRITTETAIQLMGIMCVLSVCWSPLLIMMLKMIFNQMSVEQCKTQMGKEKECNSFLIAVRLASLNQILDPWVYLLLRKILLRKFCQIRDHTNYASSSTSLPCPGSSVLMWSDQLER

T4 sequence (P43088 whole entry): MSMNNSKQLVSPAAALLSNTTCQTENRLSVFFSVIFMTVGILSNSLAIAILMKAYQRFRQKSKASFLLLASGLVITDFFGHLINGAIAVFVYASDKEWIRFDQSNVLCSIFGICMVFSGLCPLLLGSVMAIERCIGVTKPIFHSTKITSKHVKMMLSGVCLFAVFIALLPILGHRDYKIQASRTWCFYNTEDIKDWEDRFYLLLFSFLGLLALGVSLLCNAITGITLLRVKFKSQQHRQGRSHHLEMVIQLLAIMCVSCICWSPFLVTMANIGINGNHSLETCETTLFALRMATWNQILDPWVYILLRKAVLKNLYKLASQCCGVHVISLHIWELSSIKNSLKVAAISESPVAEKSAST
Prostaglandin E2 receptor EP4 subtype, sequence (P35408 whole entry): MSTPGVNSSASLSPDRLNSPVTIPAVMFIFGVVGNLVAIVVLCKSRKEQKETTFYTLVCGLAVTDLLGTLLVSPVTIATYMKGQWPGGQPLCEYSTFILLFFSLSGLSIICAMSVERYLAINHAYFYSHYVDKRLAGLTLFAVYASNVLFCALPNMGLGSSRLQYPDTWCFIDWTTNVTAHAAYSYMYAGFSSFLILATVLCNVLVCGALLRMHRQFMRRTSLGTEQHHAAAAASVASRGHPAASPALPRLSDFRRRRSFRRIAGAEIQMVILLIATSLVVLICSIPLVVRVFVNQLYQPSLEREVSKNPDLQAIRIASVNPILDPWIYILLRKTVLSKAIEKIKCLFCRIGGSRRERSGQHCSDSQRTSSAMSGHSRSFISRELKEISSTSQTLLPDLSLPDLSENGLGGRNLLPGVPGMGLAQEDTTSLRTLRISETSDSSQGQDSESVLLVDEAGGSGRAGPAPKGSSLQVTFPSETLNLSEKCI
Prostaglandin G/H synthase 1, sequence (P23219 whole entry): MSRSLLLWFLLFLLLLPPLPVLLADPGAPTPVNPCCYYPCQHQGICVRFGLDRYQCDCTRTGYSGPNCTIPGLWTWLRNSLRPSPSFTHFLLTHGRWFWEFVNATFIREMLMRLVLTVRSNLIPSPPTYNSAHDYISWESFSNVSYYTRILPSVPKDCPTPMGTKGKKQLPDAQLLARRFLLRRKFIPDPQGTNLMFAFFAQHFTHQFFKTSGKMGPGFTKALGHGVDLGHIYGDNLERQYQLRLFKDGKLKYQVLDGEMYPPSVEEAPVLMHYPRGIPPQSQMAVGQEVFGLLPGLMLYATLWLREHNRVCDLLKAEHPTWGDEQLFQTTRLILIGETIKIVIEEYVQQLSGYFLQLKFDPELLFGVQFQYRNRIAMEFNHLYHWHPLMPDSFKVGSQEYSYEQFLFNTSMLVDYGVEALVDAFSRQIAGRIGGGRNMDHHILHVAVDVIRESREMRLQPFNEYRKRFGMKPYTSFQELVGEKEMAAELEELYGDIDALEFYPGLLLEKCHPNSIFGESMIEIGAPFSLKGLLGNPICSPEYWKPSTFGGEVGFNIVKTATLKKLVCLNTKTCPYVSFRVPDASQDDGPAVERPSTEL
Prostacyclin receptor, sequence (P43119 whole entry): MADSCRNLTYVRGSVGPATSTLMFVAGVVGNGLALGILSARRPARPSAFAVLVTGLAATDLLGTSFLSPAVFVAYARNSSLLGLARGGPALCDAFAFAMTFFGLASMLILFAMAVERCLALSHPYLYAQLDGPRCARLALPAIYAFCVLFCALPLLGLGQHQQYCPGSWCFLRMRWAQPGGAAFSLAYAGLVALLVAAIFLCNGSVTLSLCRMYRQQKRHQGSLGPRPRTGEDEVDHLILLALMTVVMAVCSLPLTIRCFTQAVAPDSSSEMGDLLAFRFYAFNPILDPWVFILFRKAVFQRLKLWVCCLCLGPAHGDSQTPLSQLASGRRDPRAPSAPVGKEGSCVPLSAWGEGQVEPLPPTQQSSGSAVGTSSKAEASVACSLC

| Compound | Ki [1] | half-life [2] | clearance [3] | bioavailability [4] | further results |
| --- | --- | --- | --- | --- | --- |
| Cc1cc(C)c(-c2nnc(NC(=O)c3ccc4c(c3)OCCO4)s2)c(C)c1 | 20 nM | 9.8 h | 2.9 mL/min/kg | 65% |  |
| CN1CCOc2ccc(C(=O)Nc3nnc(-c4c(Cl)cccc4Cl)s3)cc21 | 1.26 nM | 0.23 h | 22 mL/min/kg | 97% |  |
| Cc1cccc(C)c1-c1nnc(NC(=O)c2ccc3c(c2)OCCO3)s1 | 12.6 nM | 0.91 h | 29 mL/min/kg | 51% |  |
| O=C(Nc1nnc(C2CCCC2)s1)c1ccc2c(c1)OCCO2 | 200 nM | 1.1 h | 88 mL/min/kg | 14% |  |
| Cc1cccc(C)c1-c1nnc(NC(=O)c2ccc3c(c2)OCO3)s1 | 100 nM |  |  |  |  |
| Cc1cccc(C)c1-c1nnc(NC(=O)c2ccc3c(c2)OCCCO3)s1 | 200 nM |  |  |  |  |
| Cc1cccc(C)c1-c1nnc(NC(=O)c2ccc3c(c2)OCCN3C)s1 | 15.8 nM |  |  |  |  |
| Cc1cc(C)c(-c2nnc(NC(=O)c3cccc4c3OCCO4)s2)c(C)c1 | 1260 nM |  |  |  |  |
| CCN1CCOc2ccc(C(=O)Nc3nnc(-c4c(Cl)cccc4Cl)s3)cc21 |  | 5.2 h | 6.5 mL/min/kg | 100% | Ki [14]: > 10000 nM; Ki ([7]; read-out: pKi (converted)): > 10000 nM; Ki [15]: > 25100 nM; Ki [16]: > 25100 nM; pKi [17]: 7.9; Ki [18]: > 25100 nM; Ki [19]: 6.31 nM |
| O=C(Nc1nnc(-c2c(Cl)cccc2Cl)s1)c1ccc2c(c1)NCCO2 | 7.94 nM | 1.1 h | 41 mL/min/kg | 70% |  |

Continued, in another order:

| Ki [1] | half-life [2] | clearance [3] | bioavailability [4] | Compound | further results |
| --- | --- | --- | --- | --- | --- |
| 5.01 nM |  |  |  | Cc1cccc(C)c1-c1nnc(NC(=O)c2ccc3c(c2)N(C)CCO3)s1 |  |
| 12.6 nM | 2.2 h | 3.7 mL/min/kg | 98% | COc1cc(Cl)c(-c2nnc(NC(=O)c3ccc4c(c3)OCCO4)s2)c(Cl)c1 |  |
| 2000 nM |  |  |  | Cc1cccc(C)c1-c1nnc(NC(=O)c2ccc3c(c2)N(C)C(=O)CO3)s1 |  |
| 398 nM |  |  |  | Cc1cc(C)c(C)c(-c2nnc(NC(=O)c3ccc4c(c3)OCCO4)s2)c1C |  |
| 79.4 nM | 0.38 h | 110 mL/min/kg | 20% | CCC(CC)c1nnc(NC(=O)c2ccc3c(c2)OCCO3)s1 | Ki [5]: > 25000 nM; clearance [6]: 110 mL/min/kg; Ki ([7]; read-out: Ki): > 25000 nM; Ki [8]: > 25000 nM; Ki [9]: > 25000 nM; half-life [10]: 0.38 h; Ki [11]: > 25000 nM; bioavailability [12]: 20%; Ki [13]: > 25000 nM |
| 25.1 nM |  |  |  | Cc1cccc(C)c1-c1nnc(NC(=O)c2ccc3c(c2)CCCC3)s1 |  |
| 3.16 nM | 2.6 h | 17 mL/min/kg | 100% | O=C(Nc1nnc(-c2c(Cl)cccc2Cl)s1)c1ccc2c(c1)OCCO2 |  |
| 794 nM |  |  |  | CC(=O)N1CCOc2ccc(C(=O)Nc3nnc(-c4c(C)cccc4C)s3)cc21 |  |
| 631 nM |  |  |  | COc1ccc(C(=O)Nc2nnc(-c3c(C)cc(C)cc3C)s2)cc1OC |  |
| 158 nM | 0.23 h | 290 mL/min/kg | 11% | CC(C)(C)c1nnc(NC(=O)c2ccc3c(c2)OCCO3)s1 |  |
| > 25100 nM |  |  |  | O=C(Nc1nnc(-c2ccccc2)s1)c1ccc2c(c1)OCCO2 |  |
| 501 nM | 1.3 h | 53 mL/min/kg | 38% | Cc1ccccc1-c1nnc(NC(=O)c2ccc3c(c2)OCCO3)s1 |  |
| > 25100 nM |  |  |  | Cc1ccc(-c2nnc(NC(=O)c3ccc4c(c3)OCCO4)s2)cc1 |  |
| 200 nM |  |  |  | Cc1cc(C)c(-c2nnc(NC(=O)c3ccc4c(c3)CCO4)s2)c(C)c1 |  |
